Reference: ChEMBL document CHEMBL4513216, “Probing the Open Global Health Chemical Diversity Library for Multistage-Active Starting Points for Next-Generation Antimalarials” (ACS Infect Dis, 2020)

Assay: Toxicity liver stage against HepG2, at 10uM
Type: cell-based
Set-up: test concentration 10 uM, cell line HepG2-A16-CD81EGFP
Conditions: human, HepG2-A16-CD81EGFP cells; read-out: INHIBITION
In short: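 Uninfected HepG2-A16-CD81EGFP cells, 3 × 10^3 per well, 1536-well, plated on prespotted compound at 10 μM final, parasite-free screening media added to match infected plates; puromycin 10 μM positive, DMSO 0.5% negative; run in parallel with 48 h PbLuc assay at 37 °C, 5% CO2; viability by CellTiter-Glo luminescence, normalized to controls.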

Structure (SMILES) | cytotoxicity at 10 µM [%]
CC1Cn2c(nc3c2c(=O)[nH]c(=O)n3C)O1 (configuration not stated) | 1.26
COC(=O)CNC(=O)N1CCN(c2nc3ccccc3n2C)CC1 | -9.46
CC(C)(C)OCC1CN(Cc2cccs2)S(=O)(=O)c2cnccc2O1 (configuration not stated) | 2.89
CN1C[C@H](O)[C@]2(CCN(C(=O)NCc3ccccc3)C2)S1(=O)=O | 4.53
CCCC(O)CN1CCC(=O)N(CC2CC2)Cc2cc3c(cc21)OCO3 (configuration not stated) | -1.89
O=C(O)Cn1ccc(=O)c2ccc(Cl)cc21 | -7.76
COCC(=O)N(Cc1ccc2cc[nH]c2c1)C1CC1 | -5.54
CC(C)n1cc(C(=O)NC2CCS(=O)(=O)C2)c2ccccc2c1=O (configuration not stated) | 1.85
CC(C)c1sc(Cl)nc1C(=O)N1CCN(Cc2ccccc2)CC1 | -2.7
CCCc1noc(C2CC(=O)N(Cc3ccccc3)C2)n1 (configuration not stated) | -2.62
O=C(Cc1cccs1)N1CCC2(CCCN(CC3CCOCC3)C2)C1 (configuration not stated) | -144
CCCS(=O)(=O)N1CCC2(CC1)CN(C(=O)N(C)C)c1ccccc12 | -108
Cc1nc([C@H]2C[C@@H]3CCN(Cc4cnn(C)c4)C[C@H]3O2)sc1C | -1.96
COc1ncnc2c1CCN(Cc1cccc(C)n1)CC2 | -146
CC(C)c1cc2c(O)nc(CSCC(=O)NCc3ccccn3)nc2s1 | -5.29
COc1cc(Cl)c(C)cc1-n1nnc(C(=O)O)c1C | -8.29
COc1cc2ncn(CC(=O)NCCCN(C)C)c(=O)c2cc1OC | 10
O=C1CC(c2ccccc2)c2c(n3ccsc3nc2=O)N1 (configuration not stated) | -4.74
O=C(C1CCOC1)N1CC[C@@H](O)[C@@H]1Cc1ccccc1 (some centres not stated) | 9.34
O=C(c1ccc(Cl)cc1)N1CCCn2nnc(Cn3cccn3)c2C1 | -10.3
Clc1cccc(-n2cnnn2)c1N1CCCC1 | 9.35
COC(=O)C1=NOC(Cc2cc(OC)c3c(c2)OCO3)C1 (configuration not stated) | 5.82
Cc1nn(C)c2c(N3CCN(C(=O)c4ccccc4)CC3)ncnc12 | 10.9

Structure (SMILES) | cytotoxicity at 10 µM [%]
COc1ccccc1OCCN(C)Cc1c(C2CC2)[nH]c2ncccc12 | 5.62
CC1(c2[nH]ncc2C(N)=O)CCN(S(=O)(=O)c2ccccc2)CC1 | -1.29
CN1CCN(c2nc(O)cc(Cc3ccccc3F)n2)CC1 | -5.08
CCN1CCN(c2nc(O)cc(Cc3ccccc3F)n2)CC1 | -1.83
Cc1nc2cc(C(=O)N3CCn4c(nnc4C4CC4)C3)ccc2s1 | -1.41
C[C@]12CCCCN(C(=O)c3ccccn3)[C@H]1CCCC(=O)N2 | -20.1
Cc1n[nH]c(C)c1-c1cnc(C2CCN(S(C)(=O)=O)CC2)cn1 | -1.57
CNc1cc(C)nc(C2CN(Cc3cncs3)CCO2)c1 (configuration not stated) | -12.3
Cc1cc(-c2cnc(NC3CCCC3)nc2-c2ccc(C)o2)on1 | -22.4
CC(=O)N1CCCC1c1cncc(Oc2ccc(F)cc2)n1 (configuration not stated) | -15.8
Cc1ccc(C(=O)N2CCOC(c3nc(-c4ncccn4)no3)C2)cc1 (configuration not stated) | -19.9
CC(C)(C)C(=O)N1CCC(c2nc(O)cc(-c3ccncc3)n2)CC1 | -22
COc1ccc2nc(C3CC3)cc(C(=O)NCc3ncnn3C)c2c1 | -8.06
O=C(NCCc1nncn1C1CC1)C1(Cc2ccccc2)CCC1 | 7.87
CN(Cc1nnc2ccccn12)C(=O)CC1CCCCC1 | 13.7
Cn1c(NCc2ccc(C(N)=O)cc2)nc2cc(Cl)ccc21 | 1.42
Cc1cc(C)n2c(CNCc3ccc(OC(F)F)cc3)cnc2n1 | -145
CCOCC(=O)Nc1cc(-c2cccc(F)c2F)n[nH]1 | 0.107
COc1ccccc1CCNC(=O)CNCC1CN(C)CCO1 (configuration not stated) | 1.49
Cc1noc(C)c1C(=O)N(C)C(C)c1ccc(S(C)(=O)=O)cc1 (configuration not stated) | 4.96
CCN(CC)C(=O)N1CCOCC1c1c(C)nn(C)c1C (configuration not stated) | 11.3
CC(C)(CNC(=O)Nc1cccc(-c2cccs2)c1)C(N)=O | -9.99
COCCN1CCC(NC(=O)NCC2(c3cccc(F)c3)CC2)C1 (configuration not stated) | 5.59

Structure (SMILES) | cytotoxicity at 10 µM [%]
CCOCC(=O)Nc1ccc(-n2ccc(C(N)=O)n2)cc1 | -5.27
CN(c1ccc2ccccc2c1)S(=O)(=O)c1cc(C(=O)O)cs1 | 1.2
Cc1ccc(-c2cc(CN3CCc4cnc(C)nc4C3)on2)cc1 | 4.88
N#Cc1ccc(C(=O)NCC2(N3CCOCC3)CCCC2)nc1 | 8.96
Cc1noc(OCCOc2cccc(C#N)c2)n1 | 0.63
COCCN(CCOC)C(=O)c1cccc(Cn2nc(C)cc2C)c1 | -8.22
COCc1nn(Cc2ccc(Cl)s2)c(=O)o1 | 1.97
COC(=O)N1CCC(NC(=O)CC(C)CCc2ccccc2)CC1 (configuration not stated) | 4.6
CCC(CC)c1cc(CNC(=O)N2CCOCC2CC)on1 (configuration not stated) | -5.59
O=C1CN(Cc2nnc(-c3ccc(Br)cc3)o2)CCN1 | 2.55
NC(=O)CCOc1nc(-c2ccccc2Cl)no1 | -1.64
CCOCCCC(=O)NCc1cn2cc(Br)ccc2n1 | 2.73
CCc1cc(NCc2ccccc2CN2CCCC2)n2ncnc2n1 | 5.42
CCCN1CCN(C(=O)c2scnc2C)CC1 | -0.73
O=C(NCCCOCC1CC1)Nc1cccnc1N1CCOCC1 | 5.55
CC(Oc1ccccc1C(F)(F)F)C(=O)NCC(N)=O (configuration not stated) | -8.38
Cc1nc2ccccc2n1Cc1cc(C(=O)NC2CCOC2)no1 (configuration not stated) | 4.45
Cc1ccc(CNC(=O)CC2C(=O)NCCN2Cc2ccccc2C)s1 (configuration not stated) | -7.98
COc1ccc2c(c1)OCC(Cc1ccnc(N)n1)C2 (configuration not stated) | -0.651
CN(C)Cc1ccccc1CN(C)C(=O)c1ccoc1 | -11.8
O=C(NC1CC(=O)N(C2Cc3ccccc3C2)C1)c1ccoc1 (configuration not stated) | -2.4
Cc1ccc2[nH]c(-c3cn(C4CCNCC4)nn3)nc2c1C | -4.92
COC(=O)[C@@H](Nc1nc(C2CCCC2)nc2c1cnn2C)[C@@H](C)O | -50

Structure (SMILES) | cytotoxicity at 10 µM [%]
COCCN(Cc1ccccc1Cl)C(=O)c1c(C)cc(C)[nH]c1=O | -5.6
Cc1ccc(Oc2ncccc2CNC2CCCCC2)cn1 | -8.59
CCSCCC(=O)N1CCc2[nH]nc(COc3ccccc3)c2C1 | -2.19
O=C(Cc1cc(F)cc(Cl)c1)N[C@@H]1CCNC[C@H]1O | -3.66
CCCn1cc(C(=O)NC(CC(=O)O)c2ccco2)c(C)n1 (configuration not stated) | -61.4
O=C(C1CCC1)N1CCc2[nH]cnc2C12CCN(C1CCOCC1)CC2 | -2.4
Cc1nccn1C1(C(=O)O)CCN(Cc2ccc3nsnc3c2)CC1 | -4.97
O=C(NCC(F)(F)F)C1CCC(=O)N(C2CCCC2)C1 (configuration not stated) | -8.77
CN(C)c1nc(NCc2ccccc2Cn2cccn2)ncc1F | 54.4
CN(C)CCNC(=O)c1cnc2c(c1)nc(-c1ccccc1Cl)n2C | 10.6
Cc1ccc([C@@H]2CN(S(=O)(=O)c3cccs3)C[C@H]2N(C)C)cc1 | -3.12
CC(C)c1cc(C(F)(F)F)n2nc(CCC(=O)O)nc2n1 | 5.97
COc1cccc(OC)c1C(=O)N1CCN(c2ccccc2F)CC1 | -5.22
Cc1cncc(C2CCCN(C(=O)c3c[nH]c(=O)[nH]c3=O)C2)n1 (configuration not stated) | 1.92
CCc1nc2n(n1)CC(NCc1cnn(-c3ccccc3)n1)CC2 (configuration not stated) | -3.01
CC(Cn1cccn1)NC(=O)NCc1cccnc1OC(C)C (configuration not stated) | -9.44
CCc1nc(C2CCCN2C(=O)c2csc(COC)n2)no1 (configuration not stated) | 1.04
CC(Cn1cccn1)NCC(=O)NCCc1cccs1 (configuration not stated) | -12.7
Cc1nc(C2CCCN(C(=O)COCCc3ccccc3)C2)no1 (configuration not stated) | -11.1
Cc1cnn(CC2CN(CC(=O)NCc3ccco3)CCO2)c1 (configuration not stated) | -1.43
O=C(CN1CCOC(Cn2cccn2)C1)NCc1ccccn1 (configuration not stated) | -6.73
CC(=O)N1CCN(C(=O)NCCc2ccc(Cl)s2)CC1 | -11.6
CCOc1cccc(C(=O)N2CCC(c3n[nH]c(C4CC4)n3)CC2)c1 | -16.8

Structure (SMILES) | cytotoxicity at 10 µM [%]
CCC(=O)N(C)C1CCN(Cc2ncc(C)c(OC)c2C)CC1 | -9.86
CCc1ncncc1C(=O)N1CCN(Cc2c(C)noc2C)CC1 | -13.8
Cc1nc(C)n(CC2CCCN2CC(=O)Nc2cc(C(C)C)no2)n1 (configuration not stated) | -0.292
CN(CCc1ccc(F)cc1)Cc1nc2c(cnn2C)c(=O)[nH]1 | -1.69
CCc1nc(C2CCCN2C(=O)c2ccoc2C)no1 (configuration not stated) | -11.6
O=C(CN1CCC(c2ccnn2CCO)CC1)NCc1cccs1 | -10.4
CCCc1cc(C(=O)N2CCCC(n3ccnc3C)C2)[nH]n1 (configuration not stated) | -15.6
Cc1ccn(-c2ccc(C(=O)N3CCCC(C(N)=O)C3)cc2)n1 (configuration not stated) | -5.38
Cc1cc(C)n(C2CN(CC(=O)NCC(C)(C)N3CCOCC3)C2)n1 | -3.42
Cn1cc(N2CCCC(NCc3cccc4c3OCCCO4)C2)cn1 (configuration not stated) | -8.58
CCc1nc(C2CCCN2C(=O)CCCn2cccn2)no1 (configuration not stated) | -13.1
CCN1CC(C(=O)NCc2ccccc2-n2cccn2)CC1=O (configuration not stated) | 3.2
Cc1n[nH]c(C2CN(C(=O)c3cc(C4CC4)[nH]n3)CCO2)n1 (configuration not stated) | 0.192
CCC(=O)NCCCn1c(-c2cccnc2C)cc2cccnc21 | 3.84
Cc1cc(Oc2ccccc2F)nc(C2CCCCN2)n1 (configuration not stated) | 8.44
Cn1cc(C(=O)N2CC[C@@H]3[C@@H]2CCN3Cc2cccnc2)cn1 | 3.06
Cc1ccc2c(n1)N(CCN(C)C)CCN(C(=O)c1ccc[nH]1)C2 | 6.59
CCN(C)c1ncnc2c1CCN(Cc1csc(C)n1)CC2 | -1.13
Cn1cnc2c1C(COCC1CC1)CN(C(=O)Cc1ccsc1)C2 (configuration not stated) | -2.67
CCC12CN3CC(CC)(CN(C1)C3c1[nH]c(=O)[nH]c(=O)c1C)C2=O (configuration not stated) | 12.5
